Assay results: ChEMBL document CHEMBL4020816

Tests used:
Cannabinoid receptor 1 [1] = biological target: T1, Cannabinoid receptor 1 (Homo sapiens, UniProt P21554); test: Displacement of [3H]CP55940 from recombinant human CB1 receptor expressed in beta-galactosidase expressing CHOK1 cell membranes assessed as kinetic rate index by measuring ratio of radioligand binding at 30 mins to 240 mins by scintillation spectrometry
Cannabinoid receptor 1 [2] = biological target: T1, Cannabinoid receptor 1; test: Antagonist activity at recombinant human CB1 receptor expressed in HEK293 cell membranes assessed as inhibition of CP55940-induced [35S]GTPgammaS binding preincubated for 1 hr followed by CP55940 addition and subsequent incubation with [35S]GTPgammaS measured after 30 mins by scintillation spectrometry; format: functional
Summary of the method: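 Antagonism was measured by [35S]GTPγS binding at 30 °C on membranes of HEK-293 cells stably expressing recombinant human CB1.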

Cannabinoid receptor 1 [3] = biological target: T1, Cannabinoid receptor 1; test: Displacement of [3H]CP55940 from recombinant human CB1 receptor expressed in beta-galactosidase expressing CHOK1 cell membranes after 60 mins by scintillation spectrometry

T1 sequence (P21554 whole entry): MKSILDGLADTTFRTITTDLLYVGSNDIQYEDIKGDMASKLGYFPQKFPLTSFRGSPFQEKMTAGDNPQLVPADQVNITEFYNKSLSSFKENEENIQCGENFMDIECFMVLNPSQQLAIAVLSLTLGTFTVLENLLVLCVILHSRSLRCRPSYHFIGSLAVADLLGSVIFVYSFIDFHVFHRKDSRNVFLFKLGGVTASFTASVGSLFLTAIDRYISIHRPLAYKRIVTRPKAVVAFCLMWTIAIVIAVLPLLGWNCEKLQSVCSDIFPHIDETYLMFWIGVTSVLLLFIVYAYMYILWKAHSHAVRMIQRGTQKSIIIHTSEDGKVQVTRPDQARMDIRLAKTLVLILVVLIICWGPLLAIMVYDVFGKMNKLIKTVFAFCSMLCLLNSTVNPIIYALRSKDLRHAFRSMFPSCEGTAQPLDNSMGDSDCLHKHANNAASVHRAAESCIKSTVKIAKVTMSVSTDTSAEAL

Row | SMILES | Ratio (Cannabinoid receptor 1 [1]) | IC50 (Cannabinoid receptor 1 [2]; read-out: IC50) [pM] | Ki (Cannabinoid receptor 1 [3]; read-out: Ki) [pM] | Ki (Cannabinoid receptor 1 [3]; read-out: pKi (converted)) [pM] | IC50 (Cannabinoid receptor 1 [2]; read-out: pIC50 (converted)) [pM]
1 | Cc1c(C(=O)NN2CCCCC2)nc(-c2ccc(Cl)cc2Cl)n1-c1ccc(OS(=O)(=O)CCC(C)(C)C)cc1 | 0.73 | 2400 | 600 | – | –
2 | Cc1c(C(=O)NN2CCCCC2)nc(-c2ccc(Cl)cc2Cl)n1-c1ccc(OCCCF)cc1 | 1.09 | 6000 | 340 | 100 | –
3 | Cc1c(C(=O)NN2CCCCC2)nc(-c2ccc(Cl)cc2Cl)n1-c1ccc(OCCCC(F)(F)F)cc1 | 0.8 | 1200 | 320 | – | –
4 | Cc1c(C(=O)NN2CCCCC2)nc(-c2ccc(Cl)cc2Cl)n1-c1ccc(OS(=O)(=O)CCCC(F)(F)F)cc1 | 0.93 | 1200 | 62 | – | –
5 | Cc1c(C(=O)NC2CCC(O)CC2)nc(-c2ccc(Cl)cc2Cl)n1-c1ccc(OS(=O)(=O)CCC(F)(F)F)cc1 (mixture of isomers) | 0.88 | 3800 | 370 | – | –
6 | Cc1c(C(=O)NN2CCCCC2)nc(-c2ccc(Cl)cc2Cl)n1-c1ccc(OS(=O)(=O)CCC(F)(F)F)cc1 | 1.02 | 1100 | 110 | – | –
7 | Cc1c(C(=O)NN2CCCC(O)C2)nc(-c2ccc(Cl)cc2Cl)n1-c1ccc(OS(=O)(=O)CCC(F)(F)F)cc1 (racemic) | 0.71 | 2700 | 270 | – | –
8 | Cc1c(C(=O)NN2CCCCC2)nc(-c2ccc(Cl)cc2Cl)n1-c1ccc(OS(=O)(=O)CCC(C)C)cc1 | 1.02 | 1300 | 200 | – | –
9 | Cc1c(C(=O)NN2CCCCC2)nc(-c2ccc(Cl)cc2Cl)n1-c1ccc(OCCC(F)(F)F)cc1 | 0.9 | 5600 | 1260 | – | –
10 | Cc1c(C(=O)NN2CCCCC2)nc(-c2ccc(Cl)cc2Cl)n1-c1ccc(OS(=O)(=O)CCCF)cc1 | 0.88 | 3100 | 320 | – | –
11 | CCCS(=O)(=O)Oc1ccc(-n2c(-c3ccc(Cl)cc3Cl)nc(C(=O)NN3CCCCC3)c2C)cc1 | 0.59 | 1800 | 280 | – | –
12 | Cc1c(C(=O)Nc2ccc(C(F)(F)F)cn2)nc(-c2ccc(Cl)cc2Cl)n1-c1ccc(OS(=O)(=O)CCC(F)(F)F)cc1 | 1.39 | 610 | 190 | – | –
13 | Cc1c(C(=O)Nc2ccc(OC(F)(F)F)cc2)nc(-c2ccc(Cl)cc2Cl)n1-c1ccc(OS(=O)(=O)CCC(F)(F)F)cc1 | 1.29 | 660 | 220 | 501 | –
14 | Cc1c(C(=O)N[C@H]2CCC[C@H](O)C2)nc(-c2ccc(Cl)cc2Cl)n1-c1ccc(OS(=O)(=O)CCC(F)(F)F)cc1 (racemic) | 0.89 | 1100 | 100 | – | –
15 | Cc1c(C(=O)Nc2ccc(C(F)(F)F)nc2)nc(-c2ccc(Cl)cc2Cl)n1-c1ccc(OS(=O)(=O)CCC(F)(F)F)cc1 | 1.12 | 2200 | 310 | – | –
16 | Cc1ccc(NC(=O)c2nc(-c3ccc(Cl)cc3Cl)n(-c3ccc(OS(=O)(=O)CCC(F)(F)F)cc3)c2C)nc1 | 0.92 | 1700 | 140 | – | –
17 | Cc1c(C(=O)N[C@@H]2CCCC[C@@H]2O)nc(-c2ccc(Cl)cc2Cl)n1-c1ccc(OS(=O)(=O)CCC(F)(F)F)cc1 | 1.06 | 1800 | 27 | 10 | –
18 | Cc1c(C(=O)Nc2ccc(F)nc2)nc(-c2ccc(Cl)cc2Cl)n1-c1ccc(OS(=O)(=O)CCC(F)(F)F)cc1 | 0.7 | – | 130 | – | 1260
19 | Cc1c(C(=O)N[C@@H]2CCCC[C@H]2O)nc(-c2ccc(Cl)cc2Cl)n1-c1ccc(OS(=O)(=O)CCC(F)(F)F)cc1 | 0.74 | 1700 | 300 | – | –
20 | Cc1c(C(=O)N[C@H]2CCCC[C@H]2N)nc(-c2ccc(Cl)cc2Cl)n1-c1ccc(OS(=O)(=O)CCC(F)(F)F)cc1 (racemic) | 0.79 | 7100 | 520 | – | –
21 | CCCCS(=O)(=O)Oc1ccc(-n2c(-c3ccc(Cl)cc3Cl)nc(C(=O)NN3CCCCC3)c2C)cc1 | 0.77 | 1300 | 180 | – | –
22 | Cc1c(C(=O)N[C@@H]2CCCC[C@@H]2N(C)C)nc(-c2ccc(Cl)cc2Cl)n1-c1ccc(OS(=O)(=O)CCC(F)(F)F)cc1 (racemic) | 0.74 | – | – | – | –
